Data as given in ChEMBL document CHEMBL1134791, “2- and 3-substituted 1,4-naphthoquinone derivatives as subversive substrates of trypanothione reductase and lipoamide dehydrogenase from Trypanosoma cruzi: synthesis and correlation between redox cycling activities and in vitro cytotoxicity” (J Med Chem, 2001).

Experiments:
[1] = molecular target: Trypanothione reductase (Trypanosoma cruzi, UniProt P28593); assay: Inhibitory activity against Trypanosoma cruzi trypanothione disulfide reductase, assay in presence of 57 uM T(S)2.
Chain of Trypanothione reductase (P28593 whole entry): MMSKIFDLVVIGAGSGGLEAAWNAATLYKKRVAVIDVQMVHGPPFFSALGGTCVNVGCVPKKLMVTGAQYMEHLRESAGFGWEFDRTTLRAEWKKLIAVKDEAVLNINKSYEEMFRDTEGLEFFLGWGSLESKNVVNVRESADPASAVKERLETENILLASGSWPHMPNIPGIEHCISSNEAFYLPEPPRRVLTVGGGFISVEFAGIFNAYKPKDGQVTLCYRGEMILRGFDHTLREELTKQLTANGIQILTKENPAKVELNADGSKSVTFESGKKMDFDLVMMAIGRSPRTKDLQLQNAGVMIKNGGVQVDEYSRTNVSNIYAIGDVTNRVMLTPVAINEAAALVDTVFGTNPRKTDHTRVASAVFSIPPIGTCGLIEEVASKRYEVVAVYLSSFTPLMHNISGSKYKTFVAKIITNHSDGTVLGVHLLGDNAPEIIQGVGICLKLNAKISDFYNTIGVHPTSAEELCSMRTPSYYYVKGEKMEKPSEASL
Summary of the method: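 Assay contained 250 µM NADPH, 57 µM T(S)₂, inhibitor at 0.3–50 µM and 1% DMSO final. Started with enzyme; NADPH loss followed at 340 nm. IC50 in duplicate.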

[2] = Compound dose toxic against macrophages of Trypanosoma cruzi; assay type: ADME
Summary of the method: (§1)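 Starch-induced peritoneal macrophages from female CD1 mice, 4 × 10⁵/mL in RPMI-1640, infected 5:1 with T. cruzi Y-strain trypomastigotes from MDCK overlay. Drug in 3-fold dilution series, quadruplicate, 3 days. Slides methanol-fixed and Giemsa-stained.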

[3] = tested on: Trypanosoma brucei; assay: In vitro antiparasitic activity against Trypanosoma brucei was tested by sigmoidal regression analysis; assay type: functional; details: read-out: ED50 (the source's name)
Summary of the method: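 T. b. brucei S427 bloodstream trypomastigotes at 2 × 10⁵/mL in HMI-18 medium, in triplicate, with a 3-fold dilution series starting at 30 µM. Incubated 3 days at 37 °C in 5% CO₂. Pentamidine served as positive control. Viability read by tetrazolium colorimetric assay on day 3. ED50 by sigmoidal regression.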

[4] = Compound dose toxic against mouse peritoneal macrophages infected with Leishmania donovani; assay type: ADME
Summary of the method: (§2)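 Starch-induced peritoneal macrophages from female CD1 mice, 4 × 10⁵/mL in RPMI-1640, infected with L. donovani (MHOM/ET/67/L82) amastigotes from hamster spleen. Drug in 3-fold dilution series, quadruplicate, 5 days. Giemsa-stained slides.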

[5] = Compound dose toxic against macrophages of Trypanosoma cruzi (100 % inhibition); assay type: ADME; summary of the method: as §1
[6] = Compound dose toxic against mouse peritoneal macrophages infected with Leishmania donovani (100 % inhibition); assay type: ADME; summary of the method: as §2
[7] = Compound dose toxic against mouse peritoneal macrophages infected with Leishmania donovani (100% inhibition); assay type: ADME; summary of the method: as §2
[8] = Compound dose toxic against macrophages of Trypanosoma cruzi (100% inhibition); assay type: ADME; summary of the method: as §1
[9] = tested on: Trypanosoma brucei; assay: In vitro antiparasitic activity against Trypanosoma brucei was tested by sigmoidal regression analysis; details: read-out: ED50 (the source's name)
[10] = tested on: Trypanosoma cruzi; assay: In vitro antiparasitic activity against Trypanosoma cruzi was tested by sigmoidal regression analysis; assay type: functional; details: read-out: ED50 (the source's name)
Summary of the method: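 Mouse peritoneal macrophages (female CD1, starch-elicited, harvested 24 h) infected with L. donovani amastigotes (strain MHOM/ET/67/L82, hamster spleen) or T. cruzi Y-strain trypomastigotes (5:1, from MDCK overlay). Infected cells exposed to a 3-fold dilution series in quadruplicate for 5 days (L. donovani) or 3 days (T. cruzi). Giemsa-stained slides scored for % macrophages cleared of amastigotes versus untreated cultures. ED50 by sigmoidal regression.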

Compound	IC50 [1] [µM]	Toxic dose [2] [µM]	EC50 [3] [µM]	Toxic dose [4] [µM]	also measured
CC1=C(NCCCNCCCCNCCCN)C(=O)c2c(O)cccc2C1=O	28	1	> 30	–	–
CC1=C(NCCCNCCCN)C(=O)c2c(O)cccc2C1=O	57	1	> 12.5	–	–
CN1CCN(C(=O)CCCCC2=C(CCCCC(=O)N3CCN(C)CC3)C(=O)c3c(O)cccc3C2=O)CC1	5.9	10	> 56	3	–
CC1=CC(=O)c2ccccc2C1=O [MENADIONE]	–	10	–	30	–
CC1=C(NCCCCN)C(=O)c2ccccc2C1=O	> 57	3	> 12.5	–	–
CN1CCN(C(=O)CCCCCC2=C(CCCCCC(=O)N3CCN(C)CC3)C(=O)c3c(O)cccc3C2=O)CC1	2.9	3	13.1	3	–
CC1=C(CCC(=O)NCCCN2CCN(C)CC2)C(=O)c2c(O)cccc2C1=O	16	10	> 10	–	–
CC1=C(NCCCNCCCCNCCCNC2=C(C)C(=O)c3ccccc3C2=O)C(=O)c2ccccc2C1=O	6.5	1	> 1	30	–
CC1=CC(=O)c2c(O)cccc2C1=O [PLUMBAGIN]	–	–	1.5	–	Toxic dose [5]: 10 µM; Toxic dose [6]: 3 µM
CC1=C(NCCCNCCCCNCCCN)C(=O)c2ccccc2C1=O	28	1	30	30	–
CN1CCN(CCCNC(=O)CCCCCC2=C(CCCCCC(=O)NCCCN3CCN(C)CC3)C(=O)c3c(O)cccc3C2=O)CC1	0.8	30	10.1	10	–
CC1=C(O)c2cccc(O)c2C(=O)/C1=N\CCCN1CCN(C)CC1	> 57	–	> 12.5	–	Toxic dose [7]: 30 µM; Toxic dose [8]: 10 µM
CC1=C(NCCCN2CCN(CCCNC3=C(C)C(=O)c4ccccc4C3=O)CC2)C(=O)c2ccccc2C1=O	10	30	> 12.5	–	–
CC1=C(NCCCNCCC/N=C2/C(=O)c3ccccc3C(O)=C2C)C(=O)c2ccccc2C1=O	9	10	> 12.5	–	–
CC1=C(CCC(=O)NCCCN2CCN(CCCNC(=O)CCC3=C(C)C(=O)c4cccc(O)c4C3=O)CC2)C(=O)c2c(O)cccc2C1=O	2.6	–	–	–	EC50 [9]: 30.3 µM; EC50 [10]: 44 µM
CC1=C(CCC(=O)NCCCN2CCN(C)CC2)C(=O)c2ccccc2C1=O	38	30	> 10	–	–
CC1=C(NCCCN2CCN(CCCN)CC2)C(=O)c2c(O)cccc2C1=O	39	3	> 3	30	–
CC1=C(CCCC(=O)NCCCCNCCCNC(=O)CCCC2=C(C)C(=O)c3cccc(O)c3C2=O)C(=O)c2c(O)cccc2C1=O	2.3	–	> 4.5	–	EC50 [10]: 46 µM
CC1=C(CCCC(=O)O)C(=O)c2c(O)cccc2C1=O	> 50	–	78	–	EC50 [10]: > 109 µM
